In the EternaBench riboswitch data:

Tested on: MS2 coat protein
Assay: apparent Kd, MS2 coat protein; higher = weaker binding; RNA-MaP array; FMN 200 µM where present
Method in brief: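 Two titrations, one without ligand and one with constant ligand, were run with SNAP-549-labelled MS2 coat protein from 0.7 or 1.5 nM, doubling to 3 µM. The targets were designs transcribed by stalled E. coli RNA polymerase on Illumina sequencing-chip clusters, in 100 mM Tris-HCl pH 7.5, 80 mM KCl, 4 mM MgCl2, BSA, DTT, yeast tRNA and Tween-20. The apparent Kd is the median of filtered per-cluster binding-curve fits, with green signal normalised to red-channel RNA signal and control-cluster median Fmax.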

[1] = designed as: OFF switch for flavin mononucleotide, no ligand
[2] = ligand present: flavin mononucleotide, designed as: OFF switch for flavin mononucleotide
[3] = designed as: ON switch for flavin mononucleotide, no ligand
[4] = ligand present: flavin mononucleotide, designed as: ON switch for flavin mononucleotide

Sequence	apparent Kd [1]	apparent Kd [2]	apparent Kd [3]	apparent Kd [4]
GUUUUACAUGAGGAUCACCCAUGUGAGGAUAUAUUGUUAUUUUUGAUAUUUUUUGGUGGUAGAAGGCGCGUGAU	36.4 nM	32.7 nM		
UCCGUGGCAUCUCGCGCGUGUCCACAUGAGGAUCACCCAUGUCAGGAUAUACGGAAUGUCGUUCCGUAGAAGGGACAAGGGCUG	172 nM	108 nM		
AAAAUGGUCUAGGAUAUGACAAAUCUGAGCACGUCAGAAGGAGACACAUGAGGAUCACCCAUGUGGGUGCGAAA	36.1 nM	189 nM		
GAUGUAUUCGUAGGAUAUCCGUCGCCACCGUGUGGAGAAGGACGAACAUGAGGAUCACCCAUGUAUCAUGGUGUAGACGCUUUC	63.6 nM	70.9 nM		
AAUUGACACGUAGGAUAUCGAACUAUUUUAACACGAGAAGGACGUACAUGAGGAUCACCCAUGUUUAAUGGAGUAGAUAAGUUG	154 nM	290 nM		
CAUCAGUGUUAAGGAUAUGGCAGCGGAAGCGCACCAGAAGGUAGCACAUGAGGAUCACCCAUGUGUUCUGGCUUGAGCGUGAUC	36.5 nM	75.2 nM		
UAGAAGUCAGGAUAUGCAUGGCGGGACUUGCGUCGUGGCGUGCAGAAGGGACAUGAGGAUCACCCAUGUAAAGU	51.5 nM	55.5 nM		
AUGUACCGGUGAGGAUAUUUUUAAUAGAACUUUAUGAUAUACAUGAGGAUCACCCAUGUUACUUUAAAGAAGGCAUCGGAUUAA	17.7 nM	14.2 nM		
UGUUGUAUUACAGGAUAUCUAUUAUUUUUAUGUAGAGAAGGGUAUUCACAUGAGGAUCACCCAUGUAUAUACGAGGAAGUUGUG			44.1 nM	45.5 nM
GCACGGUAAGUGAGGAUAUACCUCUGGAUACAGAGGUAGAAGGCACAUGAGGAUCACCCAUGUCCUAGCCGUGC	36.7 nM	271 nM		
AUUACAUGAGGAUCACCCAUGUACAGAACGUUUCAUUACAGUGAGGAUAUACGAAAUGUAAAAGCGUAGAAGGCACUGGGUACA			29.5 nM	22.2 nM
GAUCCUCGCGGAGGAUAUAUAAGUGGAUCACCCAUAGAAGGCCGAACAUGAGGAUCACCCAUGUGGAACAGGAUCACCGUUGUU			79 nM	77 nM
UGCGGUAGAGGAUAUACGUAGAACUAGGUUCAUGUAAAACUACAUGAGGAUCACCCAUGUAGAAGGCUAUCGCU	17 nM	22.4 nM		
UUUUAGUCAGGAUAUACAUUUUUUUAAUUAUUUAUAAUAUUACAUGAGGAUCACCCAUGUAGAAGGGACAUUUU	28.6 nM	26.2 nM		
GCACUGGAUGUAGGAUAUCAGGACGAUAAGUCCUGAGAAGGACAUGAGGAUCACCCAUGUAAAACUCACCAGUGCUAUAAUAUA	12.8 nM	17.7 nM		
GAUUAACAUGAGGAUCACCCAUGUGAGGAUAUGAACUUGCCCACUUACCCUUUAGAGUUUAGAAGGCGCAUUUC	18.9 nM	19 nM		
AGGUAAACCACAGGAUAUGGCUAGCAUAGCUAGCCAGAAGGGUGGUCGUAACCAUGUAAAUACAUGAGGAUCACCCAUGUAUCC			89.8 nM	36 nM
GGUAGAAACAUUAACAUGAGGAUCACCCAUGUCAAAAGAAAUGAGGAUAUCGUCUACAAUGUAGAUGAGAAGGCAUGGUCUGCC			8.45 nM	6.84 nM
UGAUCGAGAGAUCUUAGAUUCUGGUAGGAUAUACAUUAUGAAAACUUUACAUGAGGAUCACCCAUGUAGAAGGACUAGAGUCUA	7.74 nM	9.74 nM		

Sequence	apparent Kd [1]	apparent Kd [2]	apparent Kd [3]	apparent Kd [4]
CCGGAUACGGGUAGCCUGACAUGAGGAUCACCCAUGUGAUCCUAGGAUAUGGAUCCUAAUUGGAUCCAGAAGGAGGUUGGCUAC			860 nM	436 nM
GACAUGAGGAUCACCCAUGUCCCUCCAGAAGGCUGGCGCGCGAAACCUAUAUCGGUUCCGGGCACAGAGGAUAUGGGCGGUUGG			199 nM	27.2 nM
UGUUAUAGAGGAUAUGCGUGAAUAUAGAUUCAUGGAAAUUUACAUGAGGAUCACCCAUGUAGAAGGCUGUGAUU	14.4 nM	15.3 nM		
CUUUUGUGAGGAUAUCAGUAGUAUAUAAAUAAAAUUACUACUGAGAAGGCACAUGAGGAUCACCCAUGUUCCUC	39.2 nM	164 nM		
GCAAAGCCUGACAUGAGGAUCACCCAUGUUAGAUUGUUAUGUCAGGAUAUUGUCUAGACACUAGACAAGAAGGGAUGCUUUGCU			366 nM	34.2 nM
GGUACUCAAAGAGUACCAAUACGAACAUGAGGAUCACCCAUGUAGGAUAUGCUACAAAAGGAGUAGCAGAAGGACAUGUGCCUA	13 nM	60.8 nM		
CAGAAGUCAGGAUAUGCAUGGCGGGACUUGCGUCGUGGCGUGCAGAAGGGACAUGAGGAUCACCCAUGUAAAGU	53.5 nM	69.7 nM		
GUCAUGUCAGGAUAUGCUUAUGAUGGGUGCUCAGACAUGAUGCAGAAGGGACAUGAGGAUCACCCAUGUACUGU	62.5 nM	62.5 nM		
UUAUGACCGUAAAUAAGGUUGUCGAAGGAUAUUACAGGAGUACGAUCACAUGAGGAUCACCCAUGUAAGAAGGUCGAUACGCUG	17 nM	76.4 nM		
UGGUACAUCAUAGGAUAUCGUGUGUAAACAUGAGGAUCACCCAUGUCAUACGAGAGUAUGUAGAUCGAGAAGGAUGAUGUACCU			18.1 nM	16.1 nM
CAGCAUCAUGUAGGAUAUGCGUGGCGAAGCUAUGCAGAAGGACAUGAGGAUCACCCAUGUCUUACCUAGCGUACUAGGUUGCUG	7.3 nM	16.6 nM		
ACAUGAGGAUCACCCAUGUAUACAUAGGAUAUUGGUGAUCAGGGAUGUUUUACAGGAUAUGUCUGCGAGAAGGAUGCAAGUACU			178 nM	94.7 nM
UCGCUGCGAGGAUAUACAUGAGGAUCACCCAUGUGCGGGUCCGGGUUUUCGUCCAUUAGUAGAAGGCGCAGUGA	369 nM	46.5 nM		
AAAUUUAACGAAGGAUAUACAAACAUGAGGAUCACCCAUGUGUGUUUCGUGUUACUGAAAUUCGGGUAGAAGGUCGUAUACAUA	23.4 nM	18.1 nM		
AAGGGACAUGAGGAUCACCCAUGUUCGAAAGACGAUGGAUCGCAGGAUAUCCAGUGUUAGAGAGAGGAGAAGGGUGAUCCUAUU			36.3 nM	27.7 nM
AACCAACAUGAGGAUCACCCAUGUCAACCCAAGCGAGGAUAUCCGAGAAUAACAAUGGGAGGAGAAGGCGCGACCU			73.4 nM	55.6 nM
UUAAAUCAUGUAGGAUAUGCAUGGCGAAGCUACGCAGAAGGACAUGAGGAUCACCCAUGUGCUAGCGACAGAGAACUGUUGCAA	56.9 nM	311 nM		
CUUUUGUGAGGAUAUCUGGCUUCGAUCGUGAGAUCGAGGCUAGAGAAGGCACAUGAGGAUCACCCAUGUACCUC	24.3 nM	149 nM		
AUCCUACAUGAGGAUCACCCAUGUGAGGCCUCAAUAGGAUAUGCGUGUGCCUUGGCGCAUGCAGAAGGAUUGAAGC			363 nM	52.5 nM

Sequence	apparent Kd [1]	apparent Kd [2]	apparent Kd [3]	apparent Kd [4]
GGAAAUCAUGUAGGAUAUGCAUGGCGAAGCUACGCAGAAGGACAUGAGGAUCACCCAUGUUCUAGCUACCGAGUUCGGUGGCAA	21.6 nM	114 nM		
AUUAAACAUGAGGAUCACCCAUGUCAACAAAGUCGAGGAUAUGGGCAUAUUAUCUAAUAACCAGAAGGCGAAUAAU			182 nM	45.9 nM
UGCUACGGAGGAUAUACAUGAGGAUCACCCAUGUGAUAUAUUAUGCCGAGAGGCUAGUGUAGAAGGCCGUAGCU	67 nM	576 nM		
GAUUAACAUGAGGAUCACCCAUGUGAGGAUAUGGAAUGGCACAUUGUUUGAUUCCCGUCUAGAAGGCACAUCUU	44.5 nM	41.6 nM		
AGAUCAGUCUGAGUGCCUCGCGCGAGAAGGUACAGUGUUGUCCUGUUACAUGAGGAUCACCCAUGUAAGGAUAUCGCCGAGGAG	7.86 nM	28.4 nM		
CCAUGGCUGUGAGGAUAUGUCUGACAAAGUCAGACAGAAGGCACAUGAGGAUCACCCAUGUGAGGAAAACCACAUUUGCCAUGG	5.81 nM	6.29 nM		
AUCAGCUCGUCAGGAUAUACGUCACUGCGUCAGCAGUGUGGUAAGAUCACAUGAGGAUCACCCAUGUAGAAGGGACGAGCUUAU	13.8 nM	260 nM		
GAUUCACAUGAGGAUCACCCAUGUGAGGAUAUCUAGGUGCGGAGGCUAAGACCUCCAGAGAGAAGGCACAUGGC	24.2 nM	36.8 nM		
CCUAUGUGAGGAUAUGGUGUUGGCCACAGGGAAAAGGUCCUCCAGAAGGCACAUGAGGAUCACCCAUGUCGUGA	84.6 nM	158 nM		
CUGAGCUUAGGAUAUACGUGUUGAUCUGAUCUCGACCUAUUACAUGAGGAUCACCCAUGUAGAAGGGAGCCGGA	17.6 nM	19.3 nM		
GUUAAGGUAGGAUAUACGAUAAGAUAGGGUAGAUAUAUAACACAUGAGGAUCACCCAUGUAGAAGGACCAAUUG	38.3 nM	105 nM		
ACAUGAGGAUCACCCAUGUUAUUUGGGAAUUAAUUUAUUUGUAGAAGGAUGUUUUCUUGUUAGUCAUAGGAUAUACUAUUAAAU	40.7 nM	34.4 nM		
UAAUAGUGAGGAUAUACAGAAUCUGGGUCCCGCGUGUUGAGACAUGAGGAUCACCCAUGUAGAAGGCACAAAAU	108 nM	42.5 nM		
ACAGCGGCAGGAUAUGCAUGCUCCGACUUAUGCCUACAAAGACAUGAGGAUCACCCAUGUAGAAGGGCCAGCGG	13.8 nM	15.2 nM		
UCCUUCUGUUGAGGAUAUGUAAGACAGCGGCCGCUAUGGCAGCACGCUGAUACAGAAGGCAACAUGAGGAUCACCCAUGUUCAA	18.9 nM	146 nM		
UAUUAGUGAGGAUAUGAGUCGUAGAACAAUAGUACUACGUCUCAGAAGGUACAUGAGGAUCACCCAUGUUCCUC	19 nM	22.8 nM		
AAUUGGAUGCAGAAGGCAUGGACGACUCGUCACAUUAACAUGAGGAUCACCCAUGUCAAAAUACAUGAGGAUAUGCAUCCUAAA			140 nM	12 nM
CAUUAAUUAAUUAUAGUAUUUAUACAGGAUAUGUAACAUGAGGAUCACCCAUGUAUACAUGGGAAACAGAAGGGUAUUUAUAGA	32 nM	28.8 nM		
